Screens: PubChem BioAssay, several laboratories
Only some compounds are listed: those with a hit (about 2.2% of all), similar ones and a draw of the others.
Granule exo inh: lytic granule exocytosis inhibition; inhibition, % at 10 µM; 360,000 tested, 0.66% active; TALL-104 LAMP-1 surface exposure, flow cytometry; cells stimulated with thapsigargin and PMA;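 active means inhibition above about 55%, limit read from the data; inconclusive means no clear call, values can overlap the other calls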
Myeloid diff MLP: myeloid differentiation induction; ER-HoxA9 myeloid progenitors, lysozyme-GFP differentiation, flow cytometry; calls only at 10 µM; 360,000 tested, 1% active;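 active means normalized GFP-positive differentiation at or above the plate's own cutoff, the solvent-only control mean plus 3 SD; inconclusive means no clear call, values can overlap the other calls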;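 further: cells exposed to compound for four days before flow analysis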
HNF4A DNA FP: change in binding of human HNF4 alpha to DNA | P41235 | HNF4a-FITC DNA binding, fluorescence polarization, 1 h | activity change, % at 10 µM | 360,000 tested, 0.3% active | AID 1224865; in the data active means activity change above about 30%, passing the limit was not always enough
Target sequence (P41235 whole entry, looked up): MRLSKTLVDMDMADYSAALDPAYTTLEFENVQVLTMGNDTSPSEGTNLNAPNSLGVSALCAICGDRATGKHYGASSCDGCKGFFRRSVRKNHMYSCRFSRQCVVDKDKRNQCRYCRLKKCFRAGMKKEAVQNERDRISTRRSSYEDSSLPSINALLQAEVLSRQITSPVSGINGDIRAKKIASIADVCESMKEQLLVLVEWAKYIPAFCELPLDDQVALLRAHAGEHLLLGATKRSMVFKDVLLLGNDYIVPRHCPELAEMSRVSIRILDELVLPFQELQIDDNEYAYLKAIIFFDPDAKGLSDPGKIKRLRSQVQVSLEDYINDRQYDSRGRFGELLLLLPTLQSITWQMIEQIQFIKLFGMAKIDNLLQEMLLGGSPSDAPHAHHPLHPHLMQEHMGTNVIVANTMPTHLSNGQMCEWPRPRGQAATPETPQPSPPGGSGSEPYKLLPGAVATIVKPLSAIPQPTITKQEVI
CSN inh: inhibitors of human CSN-mediated cullin deneddylation; AID 651999; inhibition, % at 12.5 µM; Purified CSN, SCF-Nedd8-OG deneddylation, fluorescence polarization; Q92905; 360,000 tested, 0.38% active;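 active means pattern-corrected inhibition above about 35%, with an unprinted fluorescence ratio check between 0.5 and 1.5, limit read from the data, passing the limit was not always enough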;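 further: 0% = enzyme with substrate and 100% = substrate without enzyme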
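Detection – fluorescence polarization · System – HEK293T-derived human Csn5 enzyme · Controls – substrate-only high control, full reaction low control · Timing – 90 min, room temperature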
Myeloid diff: promotes myeloid progenitor differentiation | shares compounds with Myeloid diff MLP | AID 651706 | calls only | 2,300 tested, 2% active | ER-HoxA9 myeloid progenitors, GFP/Mac1 double-positive flow;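 active means share of green or green-and-red cells above 9 and 9% in run 1 or 4 and 3% in run 2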
GFP autofluor: flagged as fluorescent in myeloid differentiation counter-screen; fluorescence response, % (no concentration beside the values); 2,300 tested, 7.4% active; ER-HoxA9 myeloid progenitors, no estrogen, GFP autofluorescence flow cytometry; vehicle wells 0%, positive control 100%; shares compounds with Myeloid diff MLP;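 active means over 5% cells positive for green fluorescent reporter, or over 2% positive for both it and APC stain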;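 further: range taken on the double positive population between DMSO and positive control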
An asterisk follows results filed as active; i = inactive; ? = inconclusive; / = not tested or not shown; + = active, no number.

SMILES	Granule exo inh	Myeloid diff MLP	HNF4A DNA FP	CSN inh	Myeloid diff	GFP autofluor
CCOc1cccc(/C=N/NC(=O)c2cc(-c3cccn3C)n[nH]2)c1O	-4	+	0	1	i	0
O=C(Cc1ccccc1)NCCC1=CCCCC1	-11	i	1	4	/	/
CCOC(=O)Cc1cnc(NC(=O)NC(C(=O)OCC)(c2ccccc2)C(F)(F)F)s1 (centres undefined)	44	i	-3	1	i	2
CCn1c(CNC(=O)c2ccccc2F)nnc1SCC(=O)Nc1nncs1	-3	i	0	-1	/	/
CCOC(=O)c1ccccc1OC(=O)CS(=O)c1ccccc1[N+](=O)[O-] (centres undefined)	-1	i	-3	-2	/	/
COc1cc(/C=C2\NC(=S)N(C)C2=O)ccc1O	-7	+	20	34	i	5.1*
COc1ccc2[nH]c3nc(SCC(=O)NNC(=O)c4ccc(OC)c(OC)c4)nnc3c2c1	1	i	0	-2	i	0
Cc1ccc2ccc(C(Nc3ccccn3)c3ccccc3)c(O)c2n1 (centres undefined)	3	i	1	-5	/	/
O=C(NCCC1CCCCN1S(=O)(=O)c1ccc(F)cc1)C(=O)NCc1ccccn1 (centres undefined)	-6	i	1	-1	/	/
O=C(CNS(=O)(=O)c1ccccc1)Nc1cccc([N+](=O)[O-])c1	-8	+	0	6	i	1
CC(C)(CN1CCCC1)NS(=O)(=O)c1ccccc1	-5	i	-3	-1	i	0
O=S(=O)(Nc1nc2ccccc2nc1NCCO)c1cccc(Cl)c1	0	i	-1	-8	i	0
CC1=C(C(=O)O)N2C(=O)C(NC(=O)c3nn(C)c(C)c3Cl)C2SC1 (centres undefined)	3	i	-2	0	i	0
Nc1ccc(N2CCN(c3ccc(F)cc3)CC2)cc1	-3	+	-2	-9	i	0
COc1ccc(NC(=O)CCS(=O)(=O)c2ccc(OC)cc2)cc1	-2	i	1	-1	/	/
NC(=S)Nc1cccc2cc3ccccc3cc12	2	+	-26	-9	i	14*
CCOP(=O)(OCC)C(NC(=O)Nc1ccc(C)cc1)C(N)=O (centres undefined)	0	+	2	-1	i	0
CC(C)CCNC(=O)C(Cc1ccccc1)NS(=O)(=O)c1ccc2c(c1)c(=O)n(C)c(=O)n2C (centres undefined)	-4	+	0	7	i	0
O=C(COc1ccccc1Cl)NCCNC(=O)c1ccncc1	-11	i	-2	2	i	0
Cc1nn(-c2ccccc2)c(C)c1C(=O)NCc1ccccc1F	-12	i	-2	5	/	/
COc1ccc(CCNC(=O)c2ccn[nH]2)cc1OC	-1	+	2	1	i	0
O=C(O)C1CCCN1c1ncnc2c1oc1ccccc12 (centres undefined)	6	+	-3	0	i	6.6*
COc1ccc(CN2CCC[C@]3(N[C@H](c4ccc(C)cc4)[C@@H]4C(=O)N(Cc5ccccc5)C(=O)[C@@H]43)C2=O)cc1	-3	i	2	1	i	0
O=C(COc1ccc(S(=O)(=O)N2CCOCC2)cc1)N1CCN(c2ccccc2)CC1	2	i	3	3	/	/
Cc1cc2oc(=O)cc(CN(C)Cc3ccccc3F)c2cc1Cl	28	i	0	2	/	/
SMILES	Granule exo inh	Myeloid diff MLP	HNF4A DNA FP	CSN inh	Myeloid diff	GFP autofluor
CC(C)(C)N(NS(=O)(=O)c1ccc(F)cc1)c1ccccc1	-8	i	0	-3	/	/
O=C(Nc1ccccc1N1CCOCC1)c1cccc2c(Br)cccc12	0	+	0	-3	i	0
CC(=O)c1cccc(NC(=O)C(C)OC(=O)/C=C/c2cccs2)c1 (centres undefined)	0	i	-4	-1	/	/
COc1ccccc1N1CCN(S(=O)(=O)CC23CCC(CC2=O)C3(C)C)CC1 (centres undefined)	6	i	2	-2	i	0
CS(=O)(=O)Nc1ccc(C2=NN(S(C)(=O)=O)C(c3ccccc3)C2)cc1 (centres undefined)	-2	i	1	1	/	/
O=S(=O)(NCc1ccccc1Br)c1cccs1	-2	i	3	-1	i	0
COC(=O)c1ccc2c(c1)NC1=C(C(=O)CC(C)(C)C1)C(c1ccncc1)N2 (centres undefined)	0	+	-2	4	i	0
CCCCCNC(=O)C(c1ccc(C#N)cc1)n1c(=O)c(-c2ccco2)nc2ccccc21 (centres undefined)	-5	i	27	19	i	1
Cc1ccc2cc(C#N)c(N3CCCC3)nc2c1C	7	i	3	9	/	/
Cc1cc(C)n2nc(SCC(=O)N(CCC#N)c3ccc(F)cc3)nc2n1	-2	i	-5	0	/	/
CCCCOC(=O)N1CCOCCOCCOCC1	-3	i	2	3	/	/
COc1cccc(-c2csc(N3CCN(CC(=O)Nc4ccc5c(c4)OCO5)CC3)n2)c1	0	i	6	-3	i	0
C/C(=N\NC(=O)c1ccc2c(c1)OCO2)c1ccc(NC(=O)CCCC(=O)O)cc1	-3	i	0	-1	i	0
CC1(C)CC(=O)C(C=Nc2ccc(C(=O)c3ccccc3)cc2N=CC2=C(O)CC(C)(C)CC2=O)=C(O)C1	7	+	2	-3	i	0
O=C(CC(O)CCc1ccccc1)c1ccc(O)cc1 (centres undefined)	-5	i	0	6	/	/
O=S1(=O)CC(N2CCN(CCO)CC2)CN1Cc1cn(Cc2ccccc2)nn1 (centres undefined)	-1	i	-3	-4	/	/
CCc1nonc1NC(=O)COc1ccc(Cl)c(C)c1	-3	i	4	2	i	0
N#CC1C(=O)NC(=O)CC12CCCCC2 (centres undefined)	-12	i	0	3	i	0
COc1ccc(NC(=O)CN(C)C(=O)CC2CCCC2)cc1	-9	i	-1	1	/	/
C[C@@H]1CC[C@H](Cc2ccc(-n3cccc3)cc2)N1C(=O)OC(C)(C)C	-3	i	-3	5	/	/
O=C(Nc1sccc1C(=O)NCc1ccco1)c1cccnc1	-1	i	9	9	i	0
O=C(Nc1cccc(C(F)(F)F)c1)C1C2CC3OC(=O)C1C3C2 (centres undefined)	-1	+	-1	0	i	0
COC(=O)c1ccc(CSc2nnc(-c3ccccc3)n2C)o1	-1	i	0	10	/	/
COc1cc(-c2c(C(C)=O)c(C)nc3c2C(=O)c2ccccc2-3)cc(OC)c1OC	-3	i	1	2	/	/
